Data published in ChEMBL document CHEMBL2406952, “Identification of vitamin d3-based hedgehog pathway inhibitors that incorporate an aromatic a-ring isostere” (ACS Med Chem Lett, 2013).
Calls of active or inactive are those of the source. No cut-off for these calls is given here.

How the values were obtained:
[1] = molecular target: T1, Vitamin D3 receptor (Homo sapiens) (UniProt P11473); assay: Binding affinity to human VDR by fluorescence polarization assay
T1 sequence (whole entry): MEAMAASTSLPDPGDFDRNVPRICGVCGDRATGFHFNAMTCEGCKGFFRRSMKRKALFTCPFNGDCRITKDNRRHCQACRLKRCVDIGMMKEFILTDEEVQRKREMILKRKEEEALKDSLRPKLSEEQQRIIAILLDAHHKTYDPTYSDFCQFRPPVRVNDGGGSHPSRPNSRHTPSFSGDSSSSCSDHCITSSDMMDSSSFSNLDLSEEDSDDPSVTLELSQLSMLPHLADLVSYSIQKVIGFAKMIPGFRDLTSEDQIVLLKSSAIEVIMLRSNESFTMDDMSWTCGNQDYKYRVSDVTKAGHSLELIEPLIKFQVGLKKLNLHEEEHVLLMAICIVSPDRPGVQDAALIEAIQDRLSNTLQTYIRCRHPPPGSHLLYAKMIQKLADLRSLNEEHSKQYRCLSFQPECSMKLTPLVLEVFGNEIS
Procedure, shortened: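 Fluorescence polarization competition kit with full-length human VDR and a tight-binding fluorescent VDR ligand, run per manufacturer's instructions. Compounds tested at 50 and 100 μM, with calcitriol as positive control for binding.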

[2] = molecular target: T2, Vitamin D3 receptor (Mus musculus) (UniProt P48281); assay: Activation of VDR in mouse C3H10T1/2 cells assessed as upregulation of Cyp24A1 mRNA expression at 5 uM after 24 hrs by RT-PCR analysis relative to DMSO-treated control; format: cell-based; conditions: C3H 10T1/2
T2 sequence (whole entry): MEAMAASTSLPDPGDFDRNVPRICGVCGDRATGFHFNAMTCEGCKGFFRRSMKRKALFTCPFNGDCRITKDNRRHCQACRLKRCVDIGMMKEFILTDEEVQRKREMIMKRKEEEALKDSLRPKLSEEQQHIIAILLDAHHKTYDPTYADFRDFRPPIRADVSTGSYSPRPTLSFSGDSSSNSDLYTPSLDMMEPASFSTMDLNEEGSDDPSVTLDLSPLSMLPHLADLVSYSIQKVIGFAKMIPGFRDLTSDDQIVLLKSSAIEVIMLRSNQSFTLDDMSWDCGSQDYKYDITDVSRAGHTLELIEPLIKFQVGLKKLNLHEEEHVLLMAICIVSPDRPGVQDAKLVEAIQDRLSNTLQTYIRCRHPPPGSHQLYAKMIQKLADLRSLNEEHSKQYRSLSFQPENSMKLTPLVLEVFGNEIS
Procedure, shortened: (§1)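 Cyp24A1 mRNA normalized to ActinB and expressed relative to DMSO vehicle (set to 1.0). Cells treated for 24 h at 5 μM (some agents at 1 μM).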

[3] = Inhibition of Hedgehog signaling in mouse C3H10T1/2 cells assessed as downregulation of Gli1 mRNA expression at 5 uM after 24 hrs by RT-PCR analysis relative to 20(S)-hydroxycholesterol and 22(S)-hydroxycholesterol; format: cell-based; conditions: C3H 10T1/2
Procedure, shortened: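 Endogenous Gli1 mRNA measured after 24 h at 5 μM and normalized to ActinB with DMSO vehicle set to 1.0. Cells stimulated with 20(S)-hydroxycholesterol plus 22(S)-hydroxycholesterol (5 μM each) define 100% pathway activity, and the analogue effect is given as % of this level.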

[4] = Inhibition of Hedgehog signaling in human DaOY cells assessed as downregulation of Gli1 mRNA expression after 48 hrs by RT-PCR analysis; format: cell-based
Procedure, shortened: (§2)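 Gli1 mRNA dose-response after 48 h compound incubation, used to derive IC50 (μM). Each value comes from at least two separate experiments, each performed in triplicate.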

[5] = Inhibition of Hedgehog signaling in mouse ASZ001 cells assessed as downregulation of Gli1 mRNA expression after 48 hrs by RT-PCR analysis; format: cell-based; conditions: ASZ001, 48 h; procedure, shortened: as §2
[6] = Inhibition of Hedgehog signaling in mouse M210B4 cells assessed as downregulation of Ptch mRNA expression after 24 hrs by RT-PCR analysis; format: cell-based; conditions: M210B4, 24 h
Procedure, shortened: (§3)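 Oxysterol-stimulated cells (20(S)- plus 22(S)-hydroxycholesterol, 5 μM each) were treated with compound across a dose range for 24 h. Gli1 and Ptch mRNA were normalized to ActinB, and IC50 values were derived. VD3 was dosed up to 10 μM.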

[7] = Inhibition of Hedgehog signaling in mouse M210B4 cells assessed as downregulation of Gli1 mRNA expression after 24 hrs by RT-PCR analysis; format: cell-based; conditions: M210B4, 24 h; procedure, shortened: as §3
Daoy = assay: Downregulation of Gli1 mRNA expression in human DaOY cells at 2.5 uM relative to DMSO-treated control; format: functional
[8] = molecular target: T1, Vitamin D3 receptor (Homo sapiens); assay: Activation of VDR in human DaOY cells assessed as upregulation of Cyp24A1 mRNA expression at 5 uM after 48 hrs by RT-PCR analysis relative to DMSO-treated control; format: cell-based
Procedure, shortened: (§4)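 Cyp24A1 mRNA measured after 48 h exposure to analogue and normalized to ActinB, expressed relative to DMSO vehicle-treated cells (set as 1.0). Single concentrations tested were 2.5, 5 or 10 μM.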

[9] = molecular target: T2, Vitamin D3 receptor (Mus musculus); assay: Activation of VDR in mouse ASZ001 cells assessed as upregulation of Cyp24A1 mRNA expression at 5 uM after 48 hrs by RT-PCR analysis relative to DMSO-treated control; format: cell-based; procedure, shortened: as §4
[10] = Inhibition of Hedgehog signaling in mouse C3H10T1/2 cells assessed as downregulation of Ptch mRNA expression after 24 hrs by RT-PCR analysis; format: cell-based; conditions: for inhibition: C3H 10T1/2; for IC50: C3H 10T1/2, 24 h; procedure, shortened: as §3
[11] = Inhibition of Hedgehog signaling in mouse C3H10T1/2 cells assessed as downregulation of Gli1 mRNA expression after 24 hrs by RT-PCR analysis; format: cell-based; conditions: for inhibition: C3H 10T1/2; for IC50: C3H 10T1/2, 24 h; procedure, shortened: as §3
[12] = molecular target: T1, Vitamin D3 receptor (Homo sapiens); assay: Activation of VDR in human DaOY cells assessed as upregulation of Cyp24A1 mRNA expression at 2.5 uM after 48 hrs by RT-PCR analysis relative to DMSO-treated control; format: cell-based
Procedure, shortened: (§5)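 Cells exposed to compound for 48 h; Cyp24A1 mRNA expression measured and expressed relative to DMSO vehicle-treated cells, set as 1.0.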

[13] = molecular target: T2, Vitamin D3 receptor (Mus musculus); assay: Activation of VDR in mouse M210B4 cells assessed as upregulation of Cyp24A1 mRNA expression at 1 uM after 24 hrs by RT-PCR analysis relative to DMSO-treated control; format: cell-based
Procedure, shortened: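 M2-10B4 murine bone marrow stromal cells treated for 24 h at 1 μM; Cyp24A1 mRNA normalized to ActinB and expressed relative to DMSO vehicle, set to 1.0.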

[14] = Inhibition of Hedgehog signaling in mouse ASZ001 cells assessed as downregulation of Gli1 mRNA expression at 10 uM after 48 hrs by RT-PCR analysis relative to control; values are per cent of control
[15] = molecular target: T2, Vitamin D3 receptor (Mus musculus); assay: Activation of VDR in mouse ASZ001 cells assessed as upregulation of Cyp24A1 mRNA expression at 5 to 10 uM after 48 hrs by RT-PCR analysis; format: cell-based; procedure, shortened: as §5
[16] = molecular target: T2, Vitamin D3 receptor (Mus musculus); assay: Activation of VDR in mouse M210B4 cells assessed as upregulation of Cyp24A1 mRNA expression at 5 uM after 24 hrs by RT-PCR analysis relative to DMSO-treated control; format: cell-based; procedure, shortened: as §1
[17] = Inhibition of Hedgehog signaling in mouse M210B4 cells assessed as downregulation of Gli1 mRNA expression at 10 uM after 24 hrs by RT-PCR analysis relative to 20(S)-hydroxycholesterol and 22(S)-hydroxycholesterol; format: cell-based
Procedure, shortened: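 M2-10B4 murine bone marrow stromal cells, Hh-responsive, treated for 24 h. Gli1 mRNA normalized to ActinB. Positive control 20(S)-hydroxycholesterol:22(S)-hydroxycholesterol (5 μM each) set as 100% pathway signaling. Values given as % of this level.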

[18] = molecular target: T2, Vitamin D3 receptor (Mus musculus); assay: Activation of VDR in mouse ASZ001 cells assessed as upregulation of Cyp24A1 mRNA expression at =< 2.5 uM after 48 hrs by RT-PCR analysis; format: cell-based; procedure, shortened: as §5
[19] = molecular target: T1, Vitamin D3 receptor (Homo sapiens); assay: Activation of VDR in human HT-29 assessed as upregulation of Cyp24A1 mRNA expression after 6 hrs by Northern blotting analysis
[20] = molecular target: T1, Vitamin D3 receptor (Homo sapiens); assay: Activation of VDR in human DaOY cells assessed as upregulation of Cyp24A1 mRNA expression at 10 uM after 48 hrs by RT-PCR analysis relative to DMSO-treated control; format: cell-based; procedure, shortened: as §4

SMILES	Activity [1] [µM]	fold change (FC) [2]	Gli1 mRNA level (% of OHC control) [3] [%]	IC50 [4] [µM]	IC50 [5] [µM]	other results
CC(C)CCC[C@@H](C)[C@H]1CC[C@H]2[C@@H](OC(=O)c3cccc(C(=O)O)c3)CCC[C@]12C	> 100	6.7	40			
CS(=O)(=O)c1ccc(C(=O)Nc2ccc(Cl)c(-c3ccccn3)c2)c(Cl)c1 [VISMODEGIB]				0.086	0.04	IC50 [6]: 0.14 µM; IC50 [7]: 0.2 µM
O=C(CCCCCCC(=O)Nc1ccccc1)NO [VORINOSTAT]						fold change (FC) (Daoy): 1.51
CC(C)CCC[C@@H](C)[C@H]1CC[C@H]2[C@@H](OC(=O)c3cccc(N)c3)CCC[C@]12C	> 100	24.3	2.4	9.2	7.1	fold change (FC) [8]: 0.5; fold change (FC) [9]: 2.5; inhibition [10]: Dose-dependent effect; IC50 [10]: 4.5 µM; inhibition [11]: Dose-dependent effect; IC50 [11]: 2.8 µM
CC(C)CCC[C@@H](C)[C@H]1CC[C@H]2[C@@H](OC(=O)c3cccc(Cl)c3)CCC[C@]12C	> 100	1.2	107			
Cc1ccc(NC(=O)c2ccc(CN3CCN(C)CC3)cc2)cc1Nc1nccc(-c2cccnc2)n1 [IMATINIB]						fold change (FC) (Daoy): 0.98
COc1cccc(C(=O)O[C@H]2CCC[C@]3(C)[C@@H]([C@H](C)CCCC(C)C)CC[C@@H]23)c1	> 100	1.3	104			
CC(C)CCC[C@@H](C)[C@H]1CC[C@H]2[C@@H](OC(=O)c3cccc(OCc4ccccc4)c3)CCC[C@]12C	> 100	1	116			
CC1=C2C[C@H]3[C@@H](CC=C4C[C@@H](O)CC[C@@]43C)[C@@H]2CC[C@]12O[C@@H]1C[C@H](C)CN[C@H]1[C@H]2C [CYCLOPAMINE]				0.16	0.66	fold change (FC) [12]: 1; fold change (FC) [9]: 0.8; fold change (FC) [13]: 1.5; IC50 [6]: 0.43 µM; IC50 [7]: 0.8 µM
CNc1cccc(C(=O)O[C@H]2CCC[C@]3(C)[C@@H]([C@H](C)CCCC(C)C)CC[C@@H]23)c1	> 100	1.6	97.8			
O=C(O)c1cccc(O)c1	> 100	1.6	92.6			
CC(=O)c1cccc(C(=O)O[C@H]2CCC[C@]3(C)[C@@H]([C@H](C)CCCC(C)C)CC[C@@H]23)c1	> 100	1.6	77.5			
CC(C)CCC[C@@H](C)[C@H]1CC[C@H]2[C@@H](O)CCC[C@]12C		3.6	46.4	> 10	> 10	fold change (FC) [8]: 0.8; fold change (FC) [9]: 2.4; IC50 [10]: 2.8 µM; IC50 [11]: 3.1 µM; level, % of control [14]: 65%
C=C1CC[C@H](O)C/C1=C/C=C1\CCC[C@]2(C)[C@@H]([C@H](C)CCCC(C)C)CC[C@@H]12 [CHOLECALCIFEROL]		8340	35.7	> 10	2.1	Activity [15]: Active; fold change (FC) [8]: 149; fold change (FC) [16]: 274; inhibition [17]: 53%; IC50 [6]: > 10 µM; IC50 [7]: > 10 µM; IC50 [10]: 2.9 µM; IC50 [11]: 4.1 µM; Activity [18]: Active
COC[C@H]1OC(=O)c2coc3c2[C@@]1(C)C1=C(C3=O)[C@@H]2CCC(=O)[C@@]2(C)C[C@H]1OC(C)=O [WORTMANNIN]						fold change (FC) (Daoy): 0.92
CC(C)CCC[C@@H](C)[C@H]1CC[C@H]2[C@@H](OC(=O)c3cccc(O)c3)CCC[C@]12C	> 100	22.2	1.9	3.7	5.2	fold change (FC) [8]: 0.4; fold change (FC) [9]: 1.9; Activity [19]: inactive; fold change (FC) [16]: 1.2; IC50 [6]: 1.7 µM; IC50 [7]: 1.1 µM; inhibition [10]: Dose-dependent effect; IC50 [10]: 1.1 µM; inhibition [11]: Dose-dependent effect; IC50 [11]: 0.74 µM
CC(C)CCC[C@@H](C)[C@H]1CC[C@H]2[C@@H](OC(=O)c3ccccc3)CCC[C@]12C	> 100	1.2	105	> 10	> 10	fold change (FC) [20]: 0.6; fold change (FC) [9]: 1.1
